Laboratory results as given in PubChem BioAssay.
Calls of active or inactive are those of the source. Unless noted, how the calls were made is not given here.

Assays:
[1] = molecular target: Pantothenate synthetase (Mycobacterium tuberculosis (strain ATCC 25618 / H37Rv)) (UniProt P9WIL5); experiment: Recombinant Mtb pantothenate synthetase (PanC) inhibitors, coupled enzyme, confirmatory (AID 375); settings: coupled enzyme assay; at 10 µM, stronger effect = higher value;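 further: 0% = full reaction with vehicle and 100% = no enzyme background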
Chain of Pantothenate synthetase (Mycobacterium tuberculosis (strain ATCC 25618 / H37Rv)) (P9WIL5 whole entry, looked up): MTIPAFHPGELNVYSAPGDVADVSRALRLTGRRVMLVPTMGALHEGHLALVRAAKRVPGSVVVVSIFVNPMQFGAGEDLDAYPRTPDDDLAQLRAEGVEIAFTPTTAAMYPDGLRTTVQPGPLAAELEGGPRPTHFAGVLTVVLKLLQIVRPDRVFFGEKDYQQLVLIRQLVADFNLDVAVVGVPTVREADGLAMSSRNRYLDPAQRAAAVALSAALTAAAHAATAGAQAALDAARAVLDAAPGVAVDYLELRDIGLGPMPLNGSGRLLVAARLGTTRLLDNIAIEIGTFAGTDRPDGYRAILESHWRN

[2] = SK-BR-3 cell growth inhibitors, pilot screen, 24 h, human (AID 572;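 active means viability at or below 10% of carrier control in both of two separate runs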;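 further: compound exposure lasted between 18 and 24 h rather than exactly 24 h; 100% = carrier-treated control wells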); settings: SK-BR-3 viability, CellTiter-Glo luminescence, at 10 µM, stronger effect = lower value
[3] = HUVEC growth inhibition – cell-based, human, primary screen (AID 575;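 active means viability at or below 30% in both replicate assays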;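 further: 100% = median of untreated cell wells with 0.1% DMSO on each plate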); settings: HUVEC proliferation, CellTiter-Glo luminescence, 72 h; at 10 µM; stronger effect = lower value
Method in brief: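 Material: primary human umbilical vein endothelial cells / Schedule: 72 h exposure, 37 °C, 5% CO2, 30 min RT equilibration / Signal: ATP-based CellTiter-Glo luminescent read / Read-out basis: percent of median DMSO-control luminescence / Control set: 32 DMSO-only cell-control wells (high), 32 MePR drug-control wells (low) per plate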

[4] = growth inhibitors of H69AR lung tumor, primary screen, human, duplicate replicates (AID 580;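 active means viability at or under a set limit in both replicates, limit being median viability minus 3 SD, cut at about 48% in these data, passing the limit was not always enough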;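 further: 100% = mean luminescence of untreated wells and 0% = no signal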); settings: H69AR lung tumor cells viability, ATP luminescence, 72 h; at 10 µM; stronger effect = lower value
[5] = reversal of MRP1-mediated doxorubicin resistance, pilot screen, H69AR cells, doxorubicin co-treatment (AID 601;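 active means viability loss from added drug above about 55%, and viability with drug at most 40%, in both replicates, limit read from the data, passing the limit was not always enough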); settings: CellTiter-Glo, 72 h, at 10 µM; for differential viability (reversal): stronger effect = higher value
[6] = 384-well plate pilot, post-Golgi transport modulator project, inhibition of yeast transport mutant growth (AID 636; in the data active means inhibition above about 31%); settings: absorbance 615 nm, about 18 h, stronger effect = higher value
[7] = growth suppression of yeast trafficking mutant, preliminary HTS, modulators of trafficking downstream of Golgi apparatus project, 1536-format plate, OD 615 nm (AID 637; in the data active means inhibition above about 30%); settings: yeast transport mutant growth, absorbance 615 nm, 18 h; stronger effect = higher value
[8] = H69AR cells + 2 uM doxorubicin, measured here: viability with 2 uM doxorubicin, stronger effect = lower value
[9] = H69AR cells, compound alone cytotoxicity

SMILES	inhibition [1]	viability [2]	viability [3]	viability [4]	differential viability (reversal) ([5]; H69AR cells + 2 uM doxorubicin)	viability [5, 8] [%]	viability [5, 9] [%]	inhibition [6]	inhibition [7]
CC(C)OCCCNC(=O)c1c(N)n(Cc2cccs2)c2nc3ccccc3nc12	0% (inactive)	26%	6.24% (active)	61.1% (inactive)	-18.8% (inactive)	79.8	61.1	-2.47% (inactive)	-7.33% (inactive)
COc1ccccc1CN1CCN(C(=O)Cc2ccccc2)CC1	1% (inactive)	97% (inactive)	101% (inactive)	99.6% (inactive)	3.51% (inactive)	96.1	99.6	-4.8% (inactive)	-4.36% (inactive)
CN1CC[C@@]23CCCC[C@@H]2[C@@H]1Cc1ccc(O)cc13	1% (inactive)	88% (inactive)	79.4% (inactive)	95.8% (inactive)	7.79% (inactive)	88	95.8	-3.12% (inactive)	-0.33% (inactive)
O=C(C1CCCN(c2nnc(-n3cccc3)s2)C1)N1CCC2(CC1)OCCO2 (centres undefined)	0% (inactive)	83% (inactive)	109% (inactive)	94.3% (inactive)	12.8% (inactive)	81.6	94.3	-7.33% (inactive)	-5.09% (inactive)
C[C@]12CCC(=O)C=C1CC[C@@H]1[C@@H]2CC[C@]2(C)C(=O)CC[C@@H]12	0% (inactive)	79% (inactive)	76.8% (inactive)	85.3% (inactive)	-1.5% (inactive)	86.8	85.3	-3.38% (inactive)	-0.83% (inactive)
CC(C)[C@@]1(NC(=O)[C@@H]2C=C3c4cccc5[nH]cc(c45)C[C@H]3N(C)C2)O[C@@]2(O)[C@@H]3CCCN3C(=O)[C@H](Cc3ccccc3)N2C1=O	3% (inactive)	103% (inactive)	89% (inactive)	90.5% (inactive)	-9.99% (inactive)	101	90.5	-0.13% (inactive)	16.8% (inactive)
CN1C(=O)CN=C(c2ccc(Cl)cc2)c2cc(Cl)ccc21	0% (inactive)	84% (inactive)	61.8% (inactive)	84.8% (inactive)	0.31% (inactive)	84.5	84.8	0.39% (inactive)	4.17% (inactive)
O=c1[nH]c(=O)n(-c2cccc3ccccc23)c(O)c1C=NCCCn1ccnc1	0% (inactive)	63% (inactive)	101% (inactive)	102% (inactive)	10% (inactive)	92	102	-5.21% (inactive)	1.27% (inactive)
CC(=O)[C@@]1(O)CC[C@H]2[C@@H]3CC=C4C[C@@H](O)CC[C@]4(C)[C@H]3CC[C@@]21C	0% (inactive)	89% (inactive)	84.6% (inactive)	89.8% (inactive)	5.5% (inactive)	84.3	89.8	-0.26% (inactive)	4.33% (inactive)
c1ccc2c3c([nH]c2c1)CNCC3	0% (inactive)	116% (inactive)	77.7% (inactive)	89.9% (inactive)	9.92% (inactive)	80	89.9	-1.17% (inactive)	0.5% (inactive)
COC1=CC(=O)OC(/C=C/c2ccccc2)C1 (centres undefined)	0% (inactive)	124% (inactive)	96.6% (inactive)	87.6% (inactive)	2.78% (inactive)	84.8	87.6	-1.56% (inactive)	-4.5% (inactive)
O=c1[nH]c2ccccc2n1CCCN1CCC(n2c(=O)[nH]c3cc(Cl)ccc32)CC1	0% (inactive)	91% (inactive)	97.8% (inactive)	76% (inactive)	-6.47% (inactive)	82.5	76	-2.47% (inactive)	-0.17% (inactive)
CN(C)[C@@H]1C(=O)C(C(N)=O)=C(O)[C@@]2(O)C(=O)C3=C(O)c4c(O)cccc4[C@@](C)(O)[C@H]3[C@H](O)[C@@H]12	3% (inactive)	115% (inactive)	101% (inactive)	103% (inactive)	2.03% (inactive)	101	103	0.52% (inactive)	1.17% (inactive)
CNCCc1c[nH]c2ccccc12	0% (inactive)	127% (inactive)	85.9% (inactive)	84.5% (inactive)	-20.1% (inactive)	105	84.5	-0.39% (inactive)	12% (inactive)
O=C(CN1C2CCC1CC(O)(c1cccnc1)C2)Nc1ccc2c(c1)OCO2 (centres undefined)	11% (inactive)	72% (inactive)	90.2% (inactive)	91.3% (inactive)	2.46% (inactive)	88.8	91.3	-6.53% (inactive)	3.44% (inactive)
O=C1CC[C@@]2(O)[C@H]3Cc4ccc(O)c5c4[C@@]2(CCN3CC2CC2)[C@H]1O5	4% (inactive)	95% (inactive)	90.6% (inactive)	99.5% (inactive)	11% (inactive)	88.6	99.5	0.26% (inactive)	2.17% (inactive)
